Source: ChEMBL document CHEMBL1144711, “Polyaminohydroxamic acids and polyaminobenzamides as isoform selective histone deacetylase inhibitors” (J Med Chem, 2008)

Columns and labels:
[1] = test system: HCT-116; assay: Increase in p21waf1 re-expression in human HCT116 cells at 10 uM after 24 hrs relative to control; type: functional
Outline: (§1)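 HCT116 cells adhered overnight, then exposed to 10 μM compound for 24 h. Cells lysed in HEPES pH 7.9/NaCl/Triton buffer with protease inhibitors at 4 °C. 30 μg total protein per lane run on 10% Bis-Tris gels and blotted with antibodies to AcH3, AcH4, p21waf1 or acetylated α-tubulin, with α-actin also probed. Infrared fluorescent secondaries used for quantification; single determinations reported as fold increase.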

[2] = test system: HCT-116; assay: Increase in acetylated histone H3 level in human HCT116 cells at 10 uM after 24 hrs relative to control; type: functional; outline: as §1
[3] = test system: HCT-116; assay: Increase in acetylated histone H4 level in human HCT116 cells at 10 uM after 24 hrs relative to control; type: functional; outline: as §1
[4] = test system: HCT-116; assay: Increase in acetylated alpha tubulin level in human HCT116 cells at 10 uM after 24 hrs relative to control; type: functional; outline: as §1
[5] = test system: HCT-116; assay: Cytotoxicity against human HCT116 cells assessed as cell viability after 96 hrs by MTS reduction assay; type: functional, cell-based; conditions: HCT-116, 96 h
[6] = target: Histone deacetylase 3 (Homo sapiens) (UniProt O15379); assay: Inhibition of human recombinant HDAC3; conditions: concentration not given here
[7] = target: T1, Protein deacetylase HDAC6 (Homo sapiens) (UniProt Q9UBN7); assay: Inhibition of human recombinant HDAC6; conditions: concentration not given here
T1 sequence (whole entry): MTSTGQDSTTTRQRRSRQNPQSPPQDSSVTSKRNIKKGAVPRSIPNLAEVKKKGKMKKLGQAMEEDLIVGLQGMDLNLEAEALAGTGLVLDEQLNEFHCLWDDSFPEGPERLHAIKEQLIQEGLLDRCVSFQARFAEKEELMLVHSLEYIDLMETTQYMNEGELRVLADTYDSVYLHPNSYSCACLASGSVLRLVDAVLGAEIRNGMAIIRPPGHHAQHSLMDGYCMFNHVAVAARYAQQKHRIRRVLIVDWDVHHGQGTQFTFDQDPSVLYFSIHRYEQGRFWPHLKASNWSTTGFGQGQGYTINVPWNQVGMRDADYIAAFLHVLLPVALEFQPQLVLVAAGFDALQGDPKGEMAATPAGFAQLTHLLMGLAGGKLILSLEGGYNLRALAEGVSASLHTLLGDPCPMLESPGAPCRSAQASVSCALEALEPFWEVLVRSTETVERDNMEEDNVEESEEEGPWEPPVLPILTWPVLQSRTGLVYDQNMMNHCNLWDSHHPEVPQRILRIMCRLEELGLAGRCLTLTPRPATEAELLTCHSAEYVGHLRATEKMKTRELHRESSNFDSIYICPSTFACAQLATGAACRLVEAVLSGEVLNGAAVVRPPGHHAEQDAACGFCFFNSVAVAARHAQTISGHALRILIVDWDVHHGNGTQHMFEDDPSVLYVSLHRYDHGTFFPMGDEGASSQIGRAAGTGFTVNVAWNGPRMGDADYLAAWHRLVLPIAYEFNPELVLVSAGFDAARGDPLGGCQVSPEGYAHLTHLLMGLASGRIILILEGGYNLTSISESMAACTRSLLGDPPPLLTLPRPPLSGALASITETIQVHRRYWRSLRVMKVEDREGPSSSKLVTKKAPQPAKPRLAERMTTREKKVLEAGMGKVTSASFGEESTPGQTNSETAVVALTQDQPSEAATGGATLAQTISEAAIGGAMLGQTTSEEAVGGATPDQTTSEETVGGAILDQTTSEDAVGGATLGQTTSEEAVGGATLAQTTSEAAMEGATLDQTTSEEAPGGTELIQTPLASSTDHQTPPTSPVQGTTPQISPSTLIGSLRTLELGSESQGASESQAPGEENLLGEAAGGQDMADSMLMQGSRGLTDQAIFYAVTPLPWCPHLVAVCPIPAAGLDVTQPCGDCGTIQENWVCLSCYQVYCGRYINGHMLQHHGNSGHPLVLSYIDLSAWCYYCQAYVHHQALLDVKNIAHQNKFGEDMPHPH

[8] = target: T2, Histone deacetylase (Homo sapiens) (UniProt Q13547+O15379+Q9UBN7+Q92769+Q9UQL6+Q8WUI4+Q9BY41+Q96DB2+P56524+Q9UKV0+Q969S8); conditions: HeLa, at 1 µM
[9] = target: T2, Histone deacetylase (Homo sapiens); assay: Inhibition of human HDAC in HeLa cells at 5 uM; type: cell-based
[10] = Inhibition of [14C]spermidine uptake at human polyamine transporter in ML1 cells; type: cell-based
Outline: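 Competition for 14C-spermidine uptake in ML-1 acute myelogenous leukemia cells. Concentration-dependent spermidine uptake measured in the presence of 0.0, 10.0, 25.0 and 50.0 μM test compound.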

[11] = test system: HCT-116; assay: Cytotoxicity against human HCT116 cells assessed as cell viability after 96 hrs by MTS reduction assay in presence of diamine oxidase inhibitor aminoguanidine; type: functional, cell-based; conditions: HCT-116, 96 h
Outline: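 HCT116 cells in McCoy's 5A with 10% fetal calf serum, 37 °C, 5% CO2; 3000 cells/well seeded in triplicate and attached overnight. Medium replaced with fresh medium containing a range of compound concentrations for 96 h. CellTiter 96 One Solution MTS added for 1.5 h at 37 °C, absorbance read at 490 nm. Two separate experiments averaged to give IC50.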

[12] = target: T2, Histone deacetylase (Homo sapiens); assay: Inhibition of human HDAC at 1 uM

Histone deacetylase 3 (Homo sapiens), sequence (O15379 whole entry): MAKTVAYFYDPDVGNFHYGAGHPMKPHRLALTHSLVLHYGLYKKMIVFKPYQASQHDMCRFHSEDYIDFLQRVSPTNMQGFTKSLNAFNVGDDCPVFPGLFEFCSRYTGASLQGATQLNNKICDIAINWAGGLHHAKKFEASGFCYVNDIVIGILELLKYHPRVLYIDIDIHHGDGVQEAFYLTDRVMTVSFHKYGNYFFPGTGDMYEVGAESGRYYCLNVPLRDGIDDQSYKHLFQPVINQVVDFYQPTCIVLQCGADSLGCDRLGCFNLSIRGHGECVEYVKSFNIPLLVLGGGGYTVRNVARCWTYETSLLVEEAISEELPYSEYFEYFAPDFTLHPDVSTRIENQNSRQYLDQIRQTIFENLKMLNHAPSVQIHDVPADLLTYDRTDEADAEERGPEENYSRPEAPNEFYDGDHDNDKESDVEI

| SMILES | Fold change [1] | Fold change [2] | Fold change [3] | Fold change [4] | IC50 [5] | inhibition [6] | inhibition [7] | inhibition [8] | inhibition [9] | Ki [10] | IC50 [11] | inhibition [12] |
| --- | --- | --- | --- | --- | --- | --- | --- | --- | --- | --- | --- | --- |
| CC(C)(C)c1ccc(CNCCCCNCCCNC(=O)CCCCCC(=O)NO)cc1 | 2.33 | 21.49 | 20.84 | 253.25 | > 100 µM | 99.1% | 99.7% | – | – | – | – | – |
| O=C(CCCCCCC(=O)NCCCNCCCCNCCSc1ccccc1)NO | 1.98 | 0 | 11.68 | 101.36 | > 100 µM | – | – | 16.5% | – | – | – | – |
| O=C(CCCCCCCCC(=O)NCCCNCCCCNCCC(c1ccccc1)c1ccccc1)NO | 0.41 | 0 | 0.95 | 1.97 | > 100 µM | – | – | 73.9% | – | – | – | – |
| O=C(CCCCCCCC(=O)NCCCNCCCCNCCC(c1ccccc1)c1ccccc1)NO | – | – | – | – | > 100 µM | – | – | 54.6% | – | – | – | – |
| CC(C)(C)c1ccc(CNCCCCNCCCNC(=O)CCCC(=O)NCc2ccc(C(=O)Nc3ccccc3N)cc2)cc1 | – | – | – | – | > 100 µM | – | – | 28% | 37.4% | 7.7 µM | – | – |
| CN(C)c1ccc(CN(CCCNCCCCNCc2ccc(C(C)(C)C)cc2)C(=O)CCCCC(=O)NO)cc1 | – | – | – | – | – | – | – | 2% | – | – | – | – |
| O=C(CCCCC(=O)NCCCNCCCCNCc1ccccc1-c1ccccc1)NO | 2.01 | 3.34 | 17.4 | 89.01 | > 100 µM | – | – | 71.3% | – | – | – | – |
| O=C(CCCCCCC(=O)NCCCNCCCCNCc1ccccc1-c1ccccc1)NO | 1.64 | 5.19 | 7.82 | 36.3 | > 100 µM | – | – | 38.6% | – | – | – | – |
| O=C(CCCCCC(=O)NCCCNCCCCNCCC(c1ccccc1)c1ccccc1)NO | – | – | – | – | > 100 µM | – | – | 46.3% | – | – | – | – |
| O=C(CCCCC(=O)NCCCNCCCCNCCSc1ccccc1)NO | 2.56 | 2.38 | 12.06 | 72.9 | > 100 µM | – | – | 6.7% | – | – | – | – |
| CN(C)c1ccc(CN(CCCNCCCCN)C(=O)CCCCCCC(=O)NO)cc1 | 0.49 | 0 | 1.95 | 6.07 | 38.6 µM | – | – | 58.6% | – | – | > 100 µM | 58.6% |
| O=C(CCCCCCC(=O)NCCCNCCCNCCCNCCC(c1ccccc1)c1ccccc1)NO | – | – | – | – | > 100 µM | – | – | 55.2% | – | – | – | – |
| CC(C)(C)c1ccc(CNCCCCNCCCNC(=O)CCCCCCCC(=O)NO)cc1 | 0.61 | 0 | 3.25 | 11.99 | > 100 µM | – | – | 88.7% | – | – | – | – |
| CN(C)c1ccc(CNCCCCNCCCNC(=O)CCCCCCC(=O)NO)cc1 | 0.46 | 0 | 1.36 | 6.76 | > 100 µM | – | – | 46.7% | – | – | – | – |
| CC(C)(C)c1ccc(CNCCCCNCCCNC(=O)CCCCCCC(=O)NCc2ccc(C(=O)Nc3ccccc3N)cc2)cc1 | 2.55 | 1.19 | 1.12 | 2.27 | > 100 µM | 1.3% | 11.7% | 30.8% | 51.2% | – | – | – |
| CC(C)c1ccc(CNCCCCNCCCNC(=O)CCCCCCC(=O)NO)cc1 | 0.86 | 0 | 4.74 | 11.98 | > 100 µM | – | – | 41.4% | – | – | – | – |
| Nc1ccccc1NC(=O)c1ccc(CNC(=O)CCCCCCC(=O)NCCCNCCCCNCCC(c2ccccc2)c2ccccc2)cc1 | – | – | – | – | > 100 µM | – | – | – | 66.7% | – | – | – |
| CC(C)c1ccc(CNCCCCNCCCNC(=O)CCCCC(=O)NO)cc1 | 3.01 | 3.76 | 14.22 | 75.7 | > 100 µM | – | – | 15.9% | – | – | – | – |
